# In ChEMBL document CHEMBL2157936, “Structure-activity relationships for side chain oxysterol agonists of the hedgehog signaling pathway” (ACS Med Chem Lett, 2012):
# pEC50: −log10 of the molar value. Active and inactive are the calls of the source. The rule behind the calls is not given here.
# Experiments:
# [1] = Agonist activity at Hh receptor in mouse C3H10T1/2 cells assessed as fold increase in Gli1 expression at 5 uM by RT-PCR analysis relative to control; assay type: functional, C3H 10T1/2
# [2] = Selectivity ratio of agonist activity at Hh receptor over agonist activity at LXR in mouse C3H10T1/2 cells; assay type: functional, C3H 10T1/2
# [3] = Agonist activity at LXR in mouse C3H10T1/2 cells assessed as fold increase in ABCA1 expression at 5 uM by RT-PCR analysis relative to control; assay type: functional, C3H 10T1/2
# M210B4 [4] = assay: Induction of Hh receptor-mediated osteoblast formation in mouse M210B4 cells assessed as increase in ALP expression at 5 uM after 48 hrs by RT-PCR analysis relative to control; assay type: cell-based
# How it was run: (§1)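 M2-10B4 cells received OHC (5 μM), or the 20(S)-/22(S)-OHC pair (5 μM each). Osterix and alkaline phosphatase mRNA were measured at time points of 24, 48 and 96 h. Expression is relative to the DMSO control. Data come from a representative experiment run in triplicate.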
# M210B4 [5] = assay: Agonist activity at Hh receptor in mouse M210B4 cells assessed as upregulation of Gli1 at 5 uM after 24 hrs by RT-PCR analysis relative to control; assay type: functional, cell-based
# How it was run: (§2)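 Read-out: GLI1 or PTCH mRNA in M2-10B4 cells. Cells were pretreated for 2 h with cyclopamine (5 μM), or left without it, then given OHC (5 μM). mRNA was measured after 24 h of incubation and expressed as fold induction over the DMSO control, set at 1. Data come from a representative experiment run in triplicate.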
# [6] = (§3) Agonist activity at Hh receptor in mouse C3H10T1/2 cells assessed as increase in Ptch expression by RT-PCR analysis; assay type: functional, cell-based; conditions: C3H 10T1/2
# How it was run: (§4)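 Dose-response in C3H10T1/2 and M2-10B4 cells. Read-out: mRNA of GLI1, PTCH (Hh) or ABCA1 (LXR), expressed relative to the DMSO control. EC50 values were derived from these curves.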
# C3H 10T1/2 [7] = assay: as §3; assay type: functional, cell-based; how it was run: as §4
# M210B4 [8] = assay: Agonist activity at Hh receptor in mouse M210B4 cells assessed as upregulation of Ptch at 5 uM after 24 hrs by RT-PCR analysis in presence of cyclopamine relative to control; assay type: functional, cell-based; how it was run: as §2
# M210B4 [9] = assay: Agonist activity at Hh receptor in mouse M210B4 cells assessed as upregulation of Gli1 at 5 uM after 24 hrs by RT-PCR analysis in presence of cyclopamine relative to control; assay type: functional, cell-based; how it was run: as §2
# M210B4 [10] = assay: Induction of Hh receptor-mediated osteogenesis in mouse M210B4 cells assessed as fold increase in Osx expression at 5 uM after 24 hrs by RT-PCR analysis relative to control; assay type: cell-based; how it was run: as §1
# M210B4 [11] = assay: Selectivity ratio of EC50 for LXR to EC50 for Hh receptor in mouse M210B4 cells; assay type: cell-based
# M210B4 [12] = assay: Agonist activity at Hh receptor in mouse M210B4 cells assessed as upregulation of Ptch at 5 uM after 24 hrs by RT-PCR analysis relative to control; assay type: functional, cell-based; how it was run: as §2
# [13] = (§5) Agonist activity at Hh receptor in mouse M210B4 cells assessed as increase in Gli1 expression by RT-PCR analysis; assay type: functional, cell-based; how it was run: as §4
# M210B4 [14] = assay: as §5; assay type: functional, cell-based; how it was run: as §4
# M210B4 [15] = assay: Induction of Hh receptor-mediated osteogenesis in mouse M210B4 cells assessed as fold increase in Osx expression at 5 uM after 48 hrs by RT-PCR analysis relative to control; assay type: cell-based; how it was run: as §1
# M210B4 [16] = assay: Induction of Hh receptor-mediated osteoblast formation in mouse M210B4 cells assessed as increase in ALP expression at 5 uM up to 96 hrs by RT-PCR analysis relative to control; assay type: cell-based; how it was run: as §1
# [17] = Agonist activity at LXR in mouse C3H10T1/2 cells assessed as increase in ABCA1 expression by RT-PCR analysis; assay type: functional, cell-based; conditions: C3H 10T1/2; how it was run: as §4
# [18] = (§6) Agonist activity at Hh receptor in mouse C3H10T1/2 cells assessed as increase in Gli1 expression by RT-PCR analysis; assay type: functional, cell-based; conditions: C3H 10T1/2; how it was run: as §4
# C3H 10T1/2 [19] = assay: as §6; assay type: functional, cell-based; how it was run: as §4
# M210B4 [20] = assay: Ratio of EC50 for Hh receptor in mouse M210B4 cells to EC50 for Hh receptor in mouse C3H10T1/2 cells; assay type: cell-based
# M210B4 [21] = assay: Induction of Hh receptor-mediated osteogenesis in mouse M210B4 cells assessed as fold increase in Osx expression at 5 uM up to 96 hrs by RT-PCR analysis relative to control; assay type: cell-based; how it was run: as §1
# C3H 10T1/2 [22] = assay: Selectivity ratio of EC50 for LXR to EC50 for Hh receptor in mouse C3H10T1/2 cells; assay type: cell-based
# [23] = (§7) Agonist activity at Hh receptor in mouse M210B4 cells assessed as increase in Ptch expression by RT-PCR analysis; assay type: functional, cell-based; how it was run: as §4
# M210B4 [24] = assay: as §7; assay type: functional, cell-based; how it was run: as §4
# [25] = Agonist activity at LXR in mouse M210B4 cells assessed as increase in ABCA1 expression by RT-PCR analysis; assay type: functional, cell-based; how it was run: as §4
# M210B4 [26] = assay: Induction of Hh receptor-mediated osteoblast formation in mouse M210B4 cells assessed as increase in ALP expression at 5 uM after 24 hrs by RT-PCR analysis relative to control; assay type: cell-based; how it was run: as §1
compound,measurement,setting,value
CC(C)(O)CCC[C@](C)(O)[C@H]1CC[C@H]2[C@@H]3CC=C4C[C@@H](O)CC[C@]4(C)[C@H]3CC[C@@]21C,fold change (FC),[1],107.8
same,Selectivity ratio,[2],4.1
same,fold change (FC),[3],26.3
CC(C)CC[C@H](O)[C@@H](C)[C@H]1CC[C@H]2[C@@H]3CC=C4C[C@@H](O)CC[C@]4(C)[C@H]3CC[C@]12C,fold change (FC),[1],52.5
same,Selectivity ratio,[2],22.8
same,fold change (FC),[3],2.3
C[C@@H]([C@H]1CC[C@H]2[C@@H]3CC=C4C[C@@H](O)CC[C@]4(C)[C@H]3CC[C@]12C)[C@@H](O)CCC(C)(C)O,fold change (FC),[1],9.9
same,Selectivity ratio,[2],3.4
same,fold change (FC),[3],2.9
C[C@H](CCO)[C@H]1CC[C@H]2[C@@H]3CC=C4C[C@@H](O)CC[C@]4(C)[C@H]3CC[C@]12C,fold change (FC),[1],4.1
same,Selectivity ratio,[2],10.4
same,fold change (FC),[3],0.4
CC(C)CC[C@@H](O)[C@@H](C)[C@H]1CC[C@H]2[C@@H]3CC=C4C[C@@H](O)CC[C@]4(C)[C@H]3CC[C@]12C [22(R)-HYDROXYCHOLESTEROL],fold change (FC),[1],4.7
same,fold change (FC),[3],24.1
CC(C)C[C@@H](O)C[C@@H](C)[C@H]1CC[C@H]2[C@@H]3CC=C4C[C@@H](O)CC[C@]4(C)[C@H]3CC[C@]12C,Activity,M210B4 [4],Active
same,Activity,M210B4 [5],Active
same,pEC50,[6],6.19
same,Activity,C3H 10T1/2 [7],Dose-dependent effect
same,Activity,M210B4 [8],inactive
same,Activity,M210B4 [9],inactive
same,fold change (FC),M210B4 [10],5
same,Ratio EC50,M210B4 [11],3
same,Activity,M210B4 [12],Active
same,fold change (FC),[1],87.1
same,pEC50,[13],6.24
same,Activity,M210B4 [14],Dose-dependent effect
same,fold change (FC),M210B4 [15],> 30
same,Activity,M210B4 [16],Active
same,pEC50,[17],5.82
same,Selectivity ratio,[2],17.8
same,pEC50,[18],6.27
same,Activity,C3H 10T1/2 [19],Dose-dependent effect
same,fold change (FC),[3],4.9
same,Ratio EC50,M210B4 [20],1.06
same,Activity,M210B4 [21],Active
same,Ratio EC50,C3H 10T1/2 [22],3
same,pEC50,[23],6.24
same,Activity,M210B4 [24],Dose-dependent effect
same,pEC50,[25],5.81
same,Activity,M210B4 [26],Active
CC(C)CCC[C@@H](C)[C@H]1CC[C@H]2[C@@H]3[C@@H](O)C=C4C[C@@H](O)CC[C@]4(C)[C@H]3CC[C@]12C,fold change (FC),[1],1.6
same,Selectivity ratio,[2],2.6
same,fold change (FC),[3],0.6
C[C@H](CCCC(C)(C)O)[C@H]1CC[C@H]2[C@@H]3CC=C4C[C@@H](O)CC[C@]4(C)[C@H]3CC[C@]12C,fold change (FC),[1],69.9
same,Selectivity ratio,[2],7.1
same,fold change (FC),[3],9.8
CC(C)C[C@H](O)C[C@@H](C)[C@H]1CC[C@H]2[C@@H]3CC=C4C[C@@H](O)CC[C@]4(C)[C@H]3CC[C@]12C,fold change (FC),[1],32.4
same,Selectivity ratio,[2],9
same,fold change (FC),[3],3.6
CC(C)(O)CC[C@](C)(O)[C@H]1CC[C@H]2[C@@H]3CC=C4C[C@@H](O)CC[C@]4(C)[C@H]3CC[C@@]21C,fold change (FC),[1],18.1
same,Selectivity ratio,[2],1.8
same,fold change (FC),[3],10.3
C[C@H](C(=O)CCC(C)(C)O)[C@H]1CC[C@H]2[C@@H]3CC=C4C[C@@H](O)CC[C@]4(C)[C@H]3CC[C@]12C,fold change (FC),[1],6
same,fold change (FC),[3],21.7
CC(C)CCC[C@](C)(O)[C@H]1CC[C@H]2[C@@H]3CC=C4C[C@@H](O)CC[C@]4(C)[C@H]3CC[C@@]21C,fold change (FC),[1],91.8
same,Selectivity ratio,[2],6.8
same,fold change (FC),[3],13.4
C[C@H](C(O)CCC(C)(C)O)[C@H]1CC[C@H]2[C@@H]3CC=C4C[C@@H](O)CC[C@]4(C)[C@H]3CC[C@]12C (mixture of isomers),fold change (FC),[1],1
same,fold change (FC),[3],0.9
